A short description of data set [1]: Unbound fraction in rat plasma at 5 uM incubated for 6 hrs by equilibrium dialysis based LC-MS/MS analysis. It is filed as ADME, cell-free. The essentials:
(§1)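 Equilibrium dialysis of plasma spiked at 5 μM final against DPBS, in triplicate, 6 h at 37 °C. Samples were matrix-matched, acetonitrile-extracted with carbamazepine as internal standard, and analyzed by LC-MS/MS. fu = buffer-side/plasma-side analyte:IS peak area ratio, mean of 3 replicates.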
A general note: In equilibrium dialysis only unbound substance equilibrates across the membrane.

A short description of data set [2]: Ratio of unbound drug concentration in Sprague-Dawley rat brain to plasma at 0.2 mg/kg, iv measured after 0.25 hrs by LC-MS/MS analysis. It is filed as ADME, organism-based. The essentials: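 Male Sprague Dawley rats (n = 1) received a single IV dose through a jugular catheter, formulated in 10% ethanol/40% PEG400/50% DMSO at 0.5 mL/kg. Terminal plasma (K2EDTA) and whole brain were taken at 15 min. Brain was homogenized in isopropanol:water 7:3. Samples were acetonitrile-precipitated with carbamazepine as internal standard and quantified by LC-MS/MS against a plasma standard curve, with dilution correction.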

Data set [3] addresses Metabotropic glutamate receptor 1 (Homo sapiens) (UniProt Q13255). The data set can be described thus: Negative allosteric modulation of tetracycline-inducible human mGlu1 receptor expressed in human T-REx-293 cells by calcium mobilization assay. It is filed as functional, cell-based. In general terms: Calcium flux is commonly read through the fluorescence of an indicator in the cells.

The target in data set [4] is Metabotropic glutamate receptor 2 (Homo sapiens) (UniProt Q14416). The experiment in a line: Negative allosteric modulation of human mGlu2 receptor expressed in HEK293 cells harboring GIRK by thallium flux assay. Format: cell-based.
Data set [5] concerns the target Metabotropic glutamate receptor 3 (Homo sapiens) (UniProt Q14832). The experiment in a line: Negative allosteric modulation of human mGlu3 receptor expressed in HEK293 cells harboring GIRK assessed as maximal inhibition response by thallium flux assay relative to glutamate. Format: cell-based. The note with it: filed as negative allosteric modulator.
In data set [6] the target is Metabotropic glutamate receptor 4 (Homo sapiens) (UniProt Q14833). The experiment in a line: Negative allosteric modulation of human mGlu4 receptor expressed in CHO cells co-expressing Gqi5 assessed as inhibition of glutamate induced calcium mobilization preincubated for 142 sec followed by glutamate addition at EC20 concentration for 120 sec and measured after 40 sec addition of glutamate at EC80 concentration by Fluo-4 AM dye based fluorescence assay relative to glutamate. Format: functional, cell-based. Particulars: time 302.0 sec.

Data set [7] addresses Metabotropic glutamate receptor 7 (Homo sapiens) (UniProt Q14831). The experiment in a line: Negative allosteric modulation of human mGlu7 receptor expressed in HEK293-A co-expressing Galpha15 assessed as inhibition of DL-AP4 induced-calcium mobilization preincubated for 140 sec followed by DL-AP4 addition at EC20 concentration for 125 sec and measured after 90 sec addition of glutamate at EC80 concentration by Fluo-4 AM dye based fluorescence assay. It is filed as functional, cell-based. Particulars: time 355.0 sec. The essentials: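 HEK293 cells stably co-expressing human mGlu7 and mouse Gα15 were plated at 15,000/well in dialyzed-FBS medium and grown overnight at 37 °C. They were loaded with Fluo-4-AM (final 1.15 μM) for 50 min at RT, then read at RT in a triple-add assay with DL-AP4 as agonist. Compounds were run as 10-point 1:3 curves; ex 480/em 530 nm. Data were normalized to maximal agonist response and fitted to a four-parameter logistic equation.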

Data set [8] has as its target Metabotropic glutamate receptor 8 (Homo sapiens) (UniProt O00222). The experiment in a line: Negative allosteric modulation of human mGlu8 expressed in HEK293-A assessed as inhibition of glutamate induced-calcium mobilization preincubated for 140 sec followed by glutamate addition at EC20 concentration for 125 sec and measured after 90 sec addition of glutamate at EC80 concentration by Fluo-4 AM dye based fluorescence assay. Format: functional, cell-based. The note with it: time 355.0 sec. The procedure, abridged: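 HEK293 cells stably co-expressing human mGlu8 and mouse Gα15 were plated at 15,000/well and grown overnight. Fluo-4-AM (final 1.15 μM) was loaded for 50 min at 37 °C, […]. The FDSS run was at RT: compound, then glutamate EC20, then EC80 additions. Compounds were run as 10-point 1:3 curves; ex 480/em 530 nm. Data were normalized to glutamate ECmax and fitted to a four-parameter logistic equation.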

The nature of data set [9]: Drug metabolism in cryopreserved human Hepatocyte assessed as amide hydrolysis mediated metabolite formation at 10 uM measured after 4 hrs. Format: ADME, cell-based. Particulars: hepatocytes. The essentials: (§2)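 Rat, dog, monkey and human hepatocytes were incubated with 10 μM compound and sampled at 0 and 4 h. Metabolites were tentatively identified by accurate-mass LC-MS (observed m/z). Retention times were taken from MS extracted ion chromatograms.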

Data set [10] in a line: Drug metabolism in cryopreserved rat Hepatocyte assessed as amide hydrolysis mediated metabolite formation at 10 uM measured after 4 hrs. It is filed as ADME, cell-based. Particulars: hepatocytes. The essentials:
as §2

A short description of data set [11]: Drug metabolism in cryopreserved dog Hepatocyte assessed as amide hydrolysis mediated metabolite formation at 10 uM measured after 4 hrs. Format: ADME, cell-based, Canis lupus familiaris. The note with it: hepatocytes. The essentials:
as §2

The nature of data set [12]: Drug metabolism in cryopreserved cynomolgus monkey Hepatocyte assessed as amide hydrolysis mediated metabolite formation at 10 uM measured after 4 hrs. It is filed as ADME, cell-based, Macaca fascicularis. The note with it: hepatocytes. The procedure, abridged:
as §2

A short description of data set [13]: Unbound fraction in rat brain at 1 uM incubated for 6 hrs by equilibrium dialysis based LC-MS/MS analysis. It is filed as ADME, tissue-based. The essentials: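 Naïve rat brain was homogenized in DPBS (1:3 w/w) and dialyzed against DPBS at 1 μM final, in triplicate, 6 h at 37 °C. Quantification was by LC-MS/MS. Diluted fu2 = buffer/homogenate peak area ratio, corrected to undiluted fu using the 1/4 dilution equation; mean of 3 replicates.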

The nature of data set [14]: Unbound fraction in human plasma at 5 uM incubated for 6 hrs by equilibrium dialysis based LC-MS/MS analysis. Format: ADME, cell-free. The essentials: as §1

Results on 7 molecules are retold here after ChEMBL document CHEMBL6074702, “Discovery of 4-(5-Membered)Heteroarylether-6-methylpicolinamide Negative Allosteric Modulators of Metabotropic Glutamate Receptor Subtype 5” (ACS Med Chem Lett, 2024).

Activity calls are given as the source filed them. No cut-off for these calls is given here.

Metabotropic glutamate receptor 4 (Homo sapiens), sequence (Q14833 whole entry): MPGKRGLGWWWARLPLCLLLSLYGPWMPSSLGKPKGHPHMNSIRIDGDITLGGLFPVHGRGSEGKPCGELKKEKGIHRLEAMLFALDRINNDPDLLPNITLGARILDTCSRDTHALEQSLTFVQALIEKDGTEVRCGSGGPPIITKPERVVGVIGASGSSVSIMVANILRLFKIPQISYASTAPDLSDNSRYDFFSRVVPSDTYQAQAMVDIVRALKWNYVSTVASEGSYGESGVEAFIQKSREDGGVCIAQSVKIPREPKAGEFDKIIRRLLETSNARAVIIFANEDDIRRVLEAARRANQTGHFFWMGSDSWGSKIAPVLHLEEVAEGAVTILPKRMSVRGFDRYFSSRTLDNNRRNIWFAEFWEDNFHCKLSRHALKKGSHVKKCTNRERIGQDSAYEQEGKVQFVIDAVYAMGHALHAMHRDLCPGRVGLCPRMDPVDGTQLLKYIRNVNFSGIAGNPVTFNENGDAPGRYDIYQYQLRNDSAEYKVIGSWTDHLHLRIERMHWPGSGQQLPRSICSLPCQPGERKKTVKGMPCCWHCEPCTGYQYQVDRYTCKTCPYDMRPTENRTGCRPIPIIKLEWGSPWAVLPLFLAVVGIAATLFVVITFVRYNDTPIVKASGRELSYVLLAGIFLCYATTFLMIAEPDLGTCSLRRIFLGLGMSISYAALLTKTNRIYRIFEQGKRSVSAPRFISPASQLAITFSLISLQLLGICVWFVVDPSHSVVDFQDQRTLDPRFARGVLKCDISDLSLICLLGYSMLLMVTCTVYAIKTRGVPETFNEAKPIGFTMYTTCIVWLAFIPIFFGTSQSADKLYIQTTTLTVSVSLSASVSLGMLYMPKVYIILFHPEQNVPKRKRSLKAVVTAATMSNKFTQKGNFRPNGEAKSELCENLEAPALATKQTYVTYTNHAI
Metabotropic glutamate receptor 3 (Homo sapiens), sequence (Q14832 23-879 limits assumed): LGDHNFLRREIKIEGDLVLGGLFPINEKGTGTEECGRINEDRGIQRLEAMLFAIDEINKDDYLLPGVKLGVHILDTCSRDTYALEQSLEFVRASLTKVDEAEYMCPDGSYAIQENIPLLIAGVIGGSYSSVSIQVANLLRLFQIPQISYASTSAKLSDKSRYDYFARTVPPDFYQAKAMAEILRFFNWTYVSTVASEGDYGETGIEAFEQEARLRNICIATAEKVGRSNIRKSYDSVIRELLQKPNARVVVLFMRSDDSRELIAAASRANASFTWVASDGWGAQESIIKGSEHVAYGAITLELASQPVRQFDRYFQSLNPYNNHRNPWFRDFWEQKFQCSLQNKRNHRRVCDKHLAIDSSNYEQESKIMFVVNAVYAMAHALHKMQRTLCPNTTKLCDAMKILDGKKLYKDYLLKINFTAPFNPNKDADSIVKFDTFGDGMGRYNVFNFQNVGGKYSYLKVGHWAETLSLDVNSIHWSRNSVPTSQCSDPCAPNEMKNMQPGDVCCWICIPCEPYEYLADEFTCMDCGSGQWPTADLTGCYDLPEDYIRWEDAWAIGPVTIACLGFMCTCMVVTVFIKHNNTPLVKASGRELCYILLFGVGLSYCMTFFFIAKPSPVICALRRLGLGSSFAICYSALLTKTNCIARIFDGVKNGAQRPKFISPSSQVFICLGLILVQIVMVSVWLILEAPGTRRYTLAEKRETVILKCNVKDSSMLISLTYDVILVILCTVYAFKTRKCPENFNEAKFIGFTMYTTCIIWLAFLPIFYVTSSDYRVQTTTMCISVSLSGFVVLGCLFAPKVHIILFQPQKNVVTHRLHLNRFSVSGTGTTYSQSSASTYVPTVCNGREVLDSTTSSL
Metabotropic glutamate receptor 2 (Homo sapiens), sequence (Q14416 19-872 limits assumed): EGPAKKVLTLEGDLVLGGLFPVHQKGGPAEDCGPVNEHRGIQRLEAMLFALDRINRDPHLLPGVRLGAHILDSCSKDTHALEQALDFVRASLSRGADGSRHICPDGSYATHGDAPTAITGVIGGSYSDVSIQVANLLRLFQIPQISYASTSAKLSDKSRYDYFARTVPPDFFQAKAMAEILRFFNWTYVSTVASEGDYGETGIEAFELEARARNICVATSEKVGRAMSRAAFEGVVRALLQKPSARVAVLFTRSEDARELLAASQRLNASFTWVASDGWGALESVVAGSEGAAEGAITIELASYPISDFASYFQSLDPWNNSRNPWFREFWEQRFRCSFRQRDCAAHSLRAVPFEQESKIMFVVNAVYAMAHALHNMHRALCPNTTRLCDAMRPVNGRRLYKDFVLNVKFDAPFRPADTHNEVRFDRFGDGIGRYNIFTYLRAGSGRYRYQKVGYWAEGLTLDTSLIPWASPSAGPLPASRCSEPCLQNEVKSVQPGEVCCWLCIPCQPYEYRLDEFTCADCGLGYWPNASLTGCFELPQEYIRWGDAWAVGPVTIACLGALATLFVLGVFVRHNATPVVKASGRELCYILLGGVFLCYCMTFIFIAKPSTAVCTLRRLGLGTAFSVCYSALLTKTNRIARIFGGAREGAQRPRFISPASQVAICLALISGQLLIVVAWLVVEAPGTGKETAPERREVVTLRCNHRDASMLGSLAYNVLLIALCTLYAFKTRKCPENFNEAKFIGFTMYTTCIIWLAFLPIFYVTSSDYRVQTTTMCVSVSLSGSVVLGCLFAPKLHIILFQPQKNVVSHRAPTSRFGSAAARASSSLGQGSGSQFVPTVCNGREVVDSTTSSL
Metabotropic glutamate receptor 7 (Homo sapiens), sequence (Q14831 whole entry): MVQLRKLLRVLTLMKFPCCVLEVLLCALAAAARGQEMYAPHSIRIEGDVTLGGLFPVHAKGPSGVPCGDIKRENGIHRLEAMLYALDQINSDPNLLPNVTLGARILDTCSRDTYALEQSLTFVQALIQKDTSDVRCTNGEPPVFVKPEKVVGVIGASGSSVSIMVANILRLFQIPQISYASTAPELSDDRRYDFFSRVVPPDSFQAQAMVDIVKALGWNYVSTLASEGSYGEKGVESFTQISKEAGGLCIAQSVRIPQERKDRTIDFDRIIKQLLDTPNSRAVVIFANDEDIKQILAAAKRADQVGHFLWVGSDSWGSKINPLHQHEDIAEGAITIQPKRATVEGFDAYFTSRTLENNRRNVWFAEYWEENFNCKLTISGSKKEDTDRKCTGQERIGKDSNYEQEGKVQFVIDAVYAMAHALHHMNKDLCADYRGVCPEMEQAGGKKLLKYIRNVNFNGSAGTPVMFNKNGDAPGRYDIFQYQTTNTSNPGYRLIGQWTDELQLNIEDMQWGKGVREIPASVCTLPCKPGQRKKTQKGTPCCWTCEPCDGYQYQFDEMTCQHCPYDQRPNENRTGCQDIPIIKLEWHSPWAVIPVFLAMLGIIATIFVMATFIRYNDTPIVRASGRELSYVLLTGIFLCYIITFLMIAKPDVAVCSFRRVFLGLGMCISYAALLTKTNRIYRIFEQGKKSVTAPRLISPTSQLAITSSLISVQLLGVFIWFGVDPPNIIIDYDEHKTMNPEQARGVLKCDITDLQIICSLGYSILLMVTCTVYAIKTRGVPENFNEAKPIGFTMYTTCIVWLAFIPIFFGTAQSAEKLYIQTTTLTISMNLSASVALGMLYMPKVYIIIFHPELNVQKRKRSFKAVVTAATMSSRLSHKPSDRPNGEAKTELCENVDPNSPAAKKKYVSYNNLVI
Metabotropic glutamate receptor 8 (Homo sapiens), sequence (O00222 whole entry): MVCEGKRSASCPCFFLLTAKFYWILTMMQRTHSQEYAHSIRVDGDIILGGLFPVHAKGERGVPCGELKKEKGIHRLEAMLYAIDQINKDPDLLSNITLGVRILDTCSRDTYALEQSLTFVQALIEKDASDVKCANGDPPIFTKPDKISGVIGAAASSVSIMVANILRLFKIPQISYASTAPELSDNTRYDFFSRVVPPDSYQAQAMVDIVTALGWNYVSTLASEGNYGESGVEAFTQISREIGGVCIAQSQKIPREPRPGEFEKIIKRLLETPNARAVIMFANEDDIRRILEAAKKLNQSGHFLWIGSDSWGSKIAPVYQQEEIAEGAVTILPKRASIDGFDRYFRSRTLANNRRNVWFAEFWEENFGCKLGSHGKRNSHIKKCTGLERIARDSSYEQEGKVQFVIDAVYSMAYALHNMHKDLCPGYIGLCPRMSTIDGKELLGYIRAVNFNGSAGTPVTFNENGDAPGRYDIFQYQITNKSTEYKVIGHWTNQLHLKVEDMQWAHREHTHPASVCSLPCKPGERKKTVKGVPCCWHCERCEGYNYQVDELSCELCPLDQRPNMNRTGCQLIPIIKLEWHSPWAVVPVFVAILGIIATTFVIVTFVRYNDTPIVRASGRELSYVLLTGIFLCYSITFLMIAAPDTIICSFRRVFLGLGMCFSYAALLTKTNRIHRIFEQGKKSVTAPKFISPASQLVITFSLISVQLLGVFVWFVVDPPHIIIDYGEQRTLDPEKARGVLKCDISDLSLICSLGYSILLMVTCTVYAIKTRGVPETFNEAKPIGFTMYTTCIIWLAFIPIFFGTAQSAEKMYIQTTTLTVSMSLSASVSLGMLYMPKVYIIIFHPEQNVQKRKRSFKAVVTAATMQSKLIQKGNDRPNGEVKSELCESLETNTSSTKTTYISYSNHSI

For `Cc1cccc(NC(=O)c2cc(Oc3ccnn3C)cc(C)n2)n1`, the Fu result in data set [1] is reported as “Not_determined(Unstable)”. Also, the “K(p,uu,brain)” value in data set [2] is listed as “Not_determined(Unstable)”.
On to `Cc1cccc(NC(=O)c2cc(Oc3cc(C)nn3C)cc(C)n2)n1`, for which the Fu entry in data set [1] was “Not_determined(Unstable)”. The “K(p,uu,brain)” value in data set [2] is “Not_determined(Unstable)”.
As to `Cc1cc(Oc2cnn(C)c2)cc(C(=O)Nc2ccc(F)cn2)n1`, the result in [3], in [4], in data set [6], in data set [7] and in data set [8] was inactive. In addition, in data set [5], the Imax came to 58%. In addition, the Drug metabolism entry in [9], in data set [10], in data set [11] and in data set [12] was “metabolite_detected” each time.
With `Cc1cc(Oc2cnn(C)c2C(F)(F)F)cc(C(=O)Nc2ccc(F)cn2)n1`, the Fu entry in data set [1] is “Not_determined(Unstable)”; in data set [13], 0.002. Also, the “K(p,uu,brain)” value in data set [2] is “Not_determined(Unstable)”.
For the molecule `Cc1cc(Oc2cnn(C)c2C(F)(F)F)cc(C(=O)Nc2nc(C)cs2)n1`, the Fu entry in data set [1] is listed as “Not_determined(Unstable)”; in [14] it was 0.004; in data set [13] it was 0.003. Further, in data set [2], the “K(p,uu,brain)” value was “Not_determined(Unstable)”.
Take `Cc1cc(Oc2ccnn2C)cc(C(=O)Nc2nc(C)cs2)n1`: in data set [1], the Fu worked out at 0.219.
Regarding `Cc1cccc(NC(=O)c2cc(Oc3cnn(C)c3C(F)(F)F)cc(C)n2)n1`, the Fu entry in [1] was “Not_determined(Unstable)”. Moreover, the “K(p,uu,brain)” value in [2] was “Not_determined(Unstable)”.
